Screening results from PubChem.
HGIII-sPLA2 inh: Inhibits HGIII-sPLA2 liposome hydrolysis, primary screen; Q9NZ20; AID 743126; inhibition, % at 12.2 µM; QFRET BODIPY PC-A2 liposome hydrolysis, fluorescence; hit rate 0.56% among 370,000;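 active = inhibition above mean plus 3 SD of compounds lying within the high and low control bounds, cut at about 19% in these data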;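 note: 0% = median of test compound wells and 100% = no enzyme DMSO wells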
NRP1-CendR mod: alters CendR peptide binding to human NRP-1; AID 602438; inhibition, % at 25 µM; O14786; hit rate 0.85% among 360,000; FAM-RPARPAR peptide binding to NRP-1, fluorescence polarization;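 active = inhibition or corrected inhibition above about 18%, plus a signal ratio from 0.5 to 1.5, limit read from the data, passing the limit was not always enough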
Target sequence (O14786 whole entry, looked up): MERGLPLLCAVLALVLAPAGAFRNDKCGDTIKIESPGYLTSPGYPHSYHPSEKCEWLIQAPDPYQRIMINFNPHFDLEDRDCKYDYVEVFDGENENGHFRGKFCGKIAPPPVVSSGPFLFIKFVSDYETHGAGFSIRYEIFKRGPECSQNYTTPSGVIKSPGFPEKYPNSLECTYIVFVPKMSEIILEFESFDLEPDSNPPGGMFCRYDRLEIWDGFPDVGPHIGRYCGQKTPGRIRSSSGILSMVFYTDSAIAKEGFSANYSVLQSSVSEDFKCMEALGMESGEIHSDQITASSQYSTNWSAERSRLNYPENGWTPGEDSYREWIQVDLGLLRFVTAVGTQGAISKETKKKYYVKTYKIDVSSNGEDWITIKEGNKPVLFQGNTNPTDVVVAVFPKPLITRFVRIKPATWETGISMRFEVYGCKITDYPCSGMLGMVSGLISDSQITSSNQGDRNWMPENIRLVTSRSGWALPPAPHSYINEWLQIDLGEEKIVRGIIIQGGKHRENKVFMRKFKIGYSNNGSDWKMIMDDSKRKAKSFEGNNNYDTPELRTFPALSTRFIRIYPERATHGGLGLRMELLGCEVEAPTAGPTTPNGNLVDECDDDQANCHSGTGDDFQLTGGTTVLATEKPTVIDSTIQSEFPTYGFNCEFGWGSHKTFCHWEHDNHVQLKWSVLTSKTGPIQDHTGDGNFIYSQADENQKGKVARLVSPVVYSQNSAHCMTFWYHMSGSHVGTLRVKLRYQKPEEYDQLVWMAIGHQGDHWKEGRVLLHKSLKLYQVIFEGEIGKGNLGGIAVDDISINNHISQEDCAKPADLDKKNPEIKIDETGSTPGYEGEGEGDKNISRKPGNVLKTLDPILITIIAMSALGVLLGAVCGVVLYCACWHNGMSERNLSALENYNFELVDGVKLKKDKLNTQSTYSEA
Arr AP2 block: inhibitors of human beta-arrestin and AP2 interaction | hit rate 0.31% among 340,000 | FITC-arrestin peptide / GST-AP2 beads, flow cytometry; AP2 beta2 appendage carries R879A mutation | inhibition, % at 10 µM | AID 504490;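 active = inhibition above a set limit, near 3 SD of compounds lacking own fluorescence, cut at about 54% in these data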;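 note: plate controls were DMSO wells for no effect and 5 µM unlabelled arrestin peptide for full effect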
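System: GST-tagged AP2 beta2-adaptin appendage (R879A) on 4 µm glutathione beads / Reagent: FITC-arrestin peptide, 50 nM / Detection: HyperCyt-sampled flow cytometry, FL1 channel, ex 488/em 535 nm / Timing: 12 min plus 1 h, RT / Buffer or medium: PBS plus Tween 20 (0.05%) and BSA (0.1%)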
PfM18AAP inh: PfM18AAP enzyme inhibition. AID 1822. inhibition, % at 7.35 µM. recombinant PfM18AAP, H-Glu-NHMec fluorogenic cleavage. hit rate 1.2% among 290,000;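 active = inhibition above the campaign mean inhibition over all tested compounds plus 3 SD, cut at about 28% in these data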;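 note: 0% = plate median of test compound wells and 100% = 2 mM ZnCl2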
Lipid droplet: modulators of hepatic lipid droplet formation; hit rate 0.4% among 240,000; inhibition, % at 6.5 µM; AML12 mouse hepatocytes, oleate lipid droplets, BODIPY imaging;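 active = lipid droplet intensity inhibited by at least 50%, with more than 500 cells counted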
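Material: mouse AML12 hepatocyte cell line, fixed after treatment; Timing: compound with oleate, overnight; Technique: high-content imaging of BODIPY-stained droplets and DAPI nuclei; Probe or stimulus: oleate, 100 µM final; Dosing: compound at 6.5 µM only.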
m5-HT2A agonist: activates the mouse 5-HT2A serotonin receptor; activation, % at 7.6 µM; P35363; CHO-K1 mHTR2A beta-arrestin complementation, luminescence; percent of 30 µM serotonin response; AID 624169; hit rate 0.66% among 360,000;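 active = activation above a run cutoff, the mean activation of all tested compounds plus 3 SD, cut at about 14% in these data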;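 note: 0% = plate median of compound wells and 100% = 30 µM serotonin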
* hit, by the source's call; . = no result shown. Shown are actives, neighbours in structure and some others; about 3.3% of the full set was active somewhere.

SMILES | HGIII-sPLA2 inh | NRP1-CendR mod | Arr AP2 block | PfM18AAP inh | Lipid droplet | m5-HT2A agonist
CC(C)(C)OC(=O)C[C@H]1C/C=C\C[C@@H](CC(=O)NCCO)C(=O)NC[C@@H](c2ccccc2)OC1=O | 1 | 20* | 1 | . | . | 5
C[C@H](c1ccccc1)N1C[C@H](COCc2ccccc2)Oc2cc(N3CC[C@@H](N(C)C)C3)ccc2S1(=O)=O | -4 | 4 | . | . | . | -6
CC1CCN(CC(=O)Nc2ccccc2-c2ccccc2)CC1 | -1 | 36* | 0 | 1 | -3 | 3
COc1ccc(-c2coc3cc(OC(C)=O)c(OC)cc3c2=O)cc1 | 8 | 25* | 2 | . | . | 0
COc1ccc(C2(c3ccc(OC)cc3)NC(=O)N(CC(=O)Nc3ccc(C(N)=O)cc3)C2=O)cc1 | -17 | 3 | 3 | 0 | -10 | 0
O=C(O)c1ccc(CSC2CCCCC2)cc1 | 2 | 22* | 3 | -5 | -1 | -3
NS(=O)(=O)c1ccc(N=Nc2c(=O)[nH]n3c(=O)c4c([nH]c23)CCCC4)cc1 | -6 | 21 | 1 | 48* | 1 | 2
CCN(CC)c1ccc(C=Nc2cccnc2Cl)c(O)c1 | 4 | -11 | -7 | 31* | 2 | 5
Oc1ccc(/C=N/Nc2ncnc3c2ncn3Cc2ccccc2)cc1O | -3 | -32 | . | 39* | 15 | -1
COc1ccc(C(C)(O)c2nc(-c3ccc(S(C)(=O)=O)cc3)cs2)cc1 (stereo not drawn) | -7 | -3 | . | . | . | -5
O=C(Cc1ccccc1)NCCc1cccc(Cl)c1 | 2 | 26* | -1 | -8 | . | 0
C(#Cc1ccccc1)CN1CCN(c2ccccn2)CC1 | 1 | -5 | 5 | 2 | . | 2
CSCCC(c1nc2ccccc2[nH]1)n1c(-c2ccc3ncccc3c2)nc2ccccc21 (stereo not drawn) | 3 | 2 | . | . | . | 2
CC(C)Oc1cc(NC(=O)CS(=O)CC(=O)N(C)C)c(Cl)cc1Cl (stereo not drawn) | 0 | 25* | 10 | -3 | -5 | 2
CCCOc1ccc(OCC(=O)c2[nH]c(C)c(C(C)=O)c2C)cc1 | . | 41* | 15 | -5 | -60 | 3
CN(C)CCCN1C(=O)c2cccc3c([N+](=O)[O-])ccc(c23)C1=O | 3 | 29* | 18 | 2 | 8 | 7
O=C(/C=C/c1ccc(O)c(O)c1)c1ccc(S(=O)(=O)N2CCCCCC2)cc1 | 8 | 22* | 20 | 60* | 4 | -1
COc1cc(C(=O)c2c(C)c(CCC#N)n3ccccc23)cc(OC)c1OC | 4 | 21* | -8 | -10 | 5 | -2
O=C1CSC(=S)N1c1cccc(Br)c1 | 0 | 6 | 4 | 30* | . | -7
CC(C)C[C@H](NC(=O)c1ccco1)C(=O)N1CCC[C@H]1C(=O)NCc1ccccc1 | -1 | . | . | . | . | .
C[C@H]1[C@H](c2ccccc2)Oc2ccc(Cl)cc2S(=O)(=O)N1C[C@@H]1CCCN1C(=O)OC(C)(C)C | 9 | . | . | . | . | .
Fc1ccccc1Cn1ccc2ccc(-c3ccc4ccn(Cc5ccccc5F)c4c3)cc21 | 3 | . | . | . | . | .
Cc1cccc2nc(-c3cccc(NC(=O)Cc4ccccc4)c3)cn12 | -9 | 0 | 11 | -6 | -6 | -3
O=C(CN1C(=O)NC2(CCCCC2)C1=O)Nc1ccccc1N1CCCCC1 | -2 | 6 | 26 | . | . | 1
CCCC(O)(c1ccc(CC)cc1)C(CN1CCOCC1)c1ccccc1 (stereo not drawn) | -7 | 7 | 13 | -9 | 0 | 2
SMILES | HGIII-sPLA2 inh | NRP1-CendR mod | Arr AP2 block | PfM18AAP inh | Lipid droplet | m5-HT2A agonist
CC1=C(C(=O)NCc2ccc(Cl)cc2)C2(CCC(C)CC2)OC1=O (stereo not drawn) | -1 | 37* | -8 | 1 | 10 | 2
COc1cc(C(=O)NCc2nnc(SCC(=O)Nc3cc(C)on3)o2)cc(OC)c1OC | 10 | -11 | 0 | 24 | -2 | -1
CCCCN1CCS(=O)(=O)N(Cc2cn(Cc3ccc(C)cc3)nn2)C(C(=O)OC)C1 (stereo not drawn) | 0 | . | . | . | . | .
Cc1ccc2c(c1)N(C(=O)CSc1nncn1C)C(C)(C)c1ssc(=S)c1-2 | 24* | -4 | 6 | 10 | . | -2
Brc1ccc(N/N=C(/N=Nc2nn[nH]n2)c2ccccc2)cc1 | -12 | 42* | 12 | 20 | 3 | -1
CCC1=C(OC(=O)N(CC)CC)N2C(=O)OC(=NCCOC)[C@]2(Cc2ccccc2)[C@H]2C1=CC[C@H]1C(=O)N(CC(=O)OC)C(=O)[C@H]12 | -3 | 35* | -1 | . | -3 | -2
Cc1ccc(S(=O)(=O)N2CCCCC2C(=O)O)s1 (stereo not drawn) | 7 | 46* | 23 | -12 | -6 | -2
COc1nnc(-c2ccc(C(=O)N3C[C@@H]4C[C@H](C3)c3cccc(=O)n3C4)cc2)c2ccccc12 | 14 | 19* | 3 | -3 | . | -5
COc1ccc2nc(C)cc(N3CCN(c4ccccc4)CC3)c2c1 | 0 | 14 | 19 | 4 | -10 | -11
CC(C)N1CC2=C(OC(N)=C(C#N)C2c2cccnc2)/C(=C/c2cccnc2)C1 (stereo not drawn) | 5 | 26* | 21 | -5 | . | 5
COC1(OC)N=C(N)C2(C#N)C(c3cccc(Oc4ccccc4)c3)C12C#N (stereo not drawn) | -2 | 26* | 4 | 4 | . | 1
COc1cccc(C2NC(=S)N(Cc3ccc(Br)cc3)C(C)=C2C(C)=O)c1 (stereo not drawn) | 0 | . | . | . | . | .
C[C@H]1[C@@H](OC(=O)Nc2ccc(C(F)(F)F)cc2)CC[C@@]23CCCN2C(=O)CCC[C@@H]13 | -11 | . | . | . | . | .
CCc1ccc(CNCC(=O)N2CCC3(CC2)OCCO3)s1 | 7 | . | . | . | . | .
Cc1sc(NC(=O)CCCC(=O)O)c(C#N)c1C | 3 | -2 | 6 | 30* | 2 | 2
Cc1[nH]n(-c2ccccc2)c(=O)c1N=Nc1ccccc1 | 3 | 16 | -10 | 8 | 54* | 1
O=C(N/N=C/c1ccccc1F)c1ccccc1OCc1ccccc1 | 9 | -4 | -2 | 4 | -2 | -8
CC1=NNC(=O)/C1=C\c1cn(-c2ccccc2)nc1-c1ccccc1 | -13 | -2 | -5 | 66* | 12 | 4
COc1cccc(Nc2nc(C(N)C3CCCCC3)cs2)n1 (stereo not drawn) | 3 | -7 | . | . | . | -1
C[C@@H]1CN([C@@H](C)CO)C(=O)CCCn2nncc2CO[C@@H]1CN(C)S(=O)(=O)c1ccc2c(c1)OCCCO2 | 8 | 0 | . | . | . | 1
OC(c1ccccc1)c1nc(-c2ccc3c(c2)OCO3)cs1 (stereo not drawn) | -4 | -12 | . | . | . | -1
